Compound activity from PubChem.
In the library only some 2.6% were active in any assay of this set; here they are far more common.
SR-BI HDL uptake: mouse SR-BI HDL lipid transfer inhibition; Q61009; ldlA[mSR-BI] CHO cells, DiI-HDL uptake fluorescence, 3 h; inhibition, % at 12.5 µM; hit rate 0.96% among 320,000; AID 488896;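 active = mean replicate inhibition of at least 70% and a set share of replicates each scoring 70 or more; inconclusive = meets just one of the two criteria; inactive = fails both criteria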
PvdQ inh: blocks Pseudomonas aeruginosa PvdQ acylase activity. purified PvdQ acylase, fluorescence plate reader. hit rate 0.063% among 340,000. inhibition, % at 10 µM; in the data active = inhibition above about 30%, passing the limit was not always enough; inconclusive = no clear call, values can overlap the other calls
dFosB act: activators of mouse delta FosB homodimer | P13346 | AID 493131 | purified delta FosB, TAMRA-CDK5 oligo fluorescence polarization; percent of positive-control signal above neutral wells | activation, % at 25 µM | hit rate 0.99% among 340,000;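 active = mean activation above about 17%, with every replicate also reaching it, limit read from the data, passing the limit was not always enough; inconclusive = only one of the two conditions met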
Target sequence (P13346 whole entry, looked up): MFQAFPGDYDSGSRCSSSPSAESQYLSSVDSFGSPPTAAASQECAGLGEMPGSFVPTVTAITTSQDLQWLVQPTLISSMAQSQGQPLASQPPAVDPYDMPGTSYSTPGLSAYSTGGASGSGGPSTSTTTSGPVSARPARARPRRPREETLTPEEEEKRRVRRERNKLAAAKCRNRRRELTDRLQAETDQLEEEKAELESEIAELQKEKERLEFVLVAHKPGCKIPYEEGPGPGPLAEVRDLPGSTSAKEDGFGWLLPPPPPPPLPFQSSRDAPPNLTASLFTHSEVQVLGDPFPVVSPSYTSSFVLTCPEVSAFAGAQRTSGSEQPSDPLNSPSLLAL
Ecoli rRNA inh: selective bacterial rRNA inhibition in E. coli; hit rate 1.6% among 350,000; E. coli WT GFP vs humanized-ribosome RFP mutants, fluorescence, 24 h; active compounds read low; DMSO median 0, no signal -100; GFP signal change (wild-type ribosome), % (concentration not given with the values);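 active = significant combined selectivity score with lowered wild-type GFP, culture density cut under 30%, mutant RFP and density less affected; inactive = any of these conditions unmet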
XiGFP reactiv: reactivates the inactive X chromosome in mouse fibroblasts | XiGFP mouse fibroblasts, % GFP-positive cells imaging, 3 d; cells co-treated with 5-aza-dC sensitizer; scaled so ellipticine positive control = 100% | activation, % at 7.58 µM | AID 743238 | hit rate 0.055% among 360,000;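 active = mean normalized replicate activation at least 10% and every replicate at or above 10%; inconclusive = only one of the two criteria met; inactive = mean below 10% and not all replicates reach 10%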
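Assay system: SV40-immortalized XiGFP fibroblast cells, line 68-5-11; buffer or medium: DMEM plus 5-aza-dC sensitizer; compound: one concentration, pinned; timing: compounds 3 days, fix/stain 15 min at room temperature; benchmarks: positive control ellipticine, 6 µM final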
SR-BI uptake up: SR-BI HDL lipid transfer activation; CHO ldlA[mSR-BI] cells, DiI-HDL uptake fluorescence, 3 h; 100 = double the neutral-control signal; activation, % at 12.5 µM; hit rate 0.096% among 320,000; AID 504775;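 active = mean replicate activation of at least 60% and every replicate at or above 60%; inconclusive = mean or all-replicate condition met, but not both; inactive = mean below 60% and not all replicates reaching 60%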
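Test system: SR-BI-overexpressing, LDLR-lacking CHO cells. Measured by: DiI fluorescence, bottom read. Medium: Ham's F12 with 0.5% BSA, HEPES 25 mM, pH 7.4. Timing: 3 h uptake period with compound, 37 °C.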
DiI quench: counter-screen for SR-BI lipid transfer inhibitors: DiI fluorescence quenchers; shares compounds with SR-BI HDL uptake; cell-free DiI-HDL fluorescence quenching, 30 min; AC50, µM (titrated, usually from 35 µM); hit rate 20% among 470; AID 540326;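 active = quenching, a falling signal, with AC50 below a set limit tied to the top valid dose, actives reach about 32 µM in these data; inconclusive = no clear call, values can overlap the other calls; inactive = rising signal, and the rest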
Large screens that a line does not name were inactive (follow-up assays come after a bar, where shown).

Cc1cc(C)cc(NC(=O)CCc2c(C)nn(-c3ccc(N4CCCCC4)nn3)c2C)c1	SR-BI HDL uptake 79.5 | DiI quench inactive
CCOC(=O)Nc1ccc2c(c1)N(C(=O)C(C)N1CCCC1)c1ccccc1CC2 (stereo not given)	none (no result: Ecoli rRNA inh, XiGFP reactiv) | DiI quench inactive
O=C(C1=COCCO1)N(Cc1nnc(-c2ccccc2Cl)o1)C1CC1	SR-BI HDL uptake inconclusive | DiI quench inactive
CCC(=O)Nc1ccc2c(c1)OC[C@H](C)N(Cc1nccs1)C[C@H](C)[C@@H](OC)CN(C)C2=O	none (no result: SR-BI HDL uptake, PvdQ inh, dFosB act, SR-BI uptake up)
CCOc1ccc(CCNC(=O)C2CC(=O)N(c3ccccc3OCC)C2)cc1OCC (stereo not given)	SR-BI HDL uptake 79 | DiI quench inactive
COc1ccc(-c2[nH]ncc2CN2CCCC(C(=O)c3ccc(OC)cc3OC)C2)cc1 (stereo not given)	none
O=C(OCCNc1ncc(C(F)(F)F)cc1Cl)c1ccc(S(=O)(=O)N2CCOCC2)cc1	SR-BI HDL uptake 81.2 (no result: Ecoli rRNA inh, XiGFP reactiv) | DiI quench inactive
CC(CCc1ccccc1)NC(=O)C1CCN(C(=O)c2sccc2-n2cccc2)CC1 (stereo not given)	SR-BI HDL uptake 88 | DiI quench inactive
O=C(Cc1cccs1)NCCSc1c(-c2ccc(Cl)cc2)[nH]c2ccccc12	SR-BI HDL uptake inconclusive | DiI quench inactive
CCN1C(=O)[C@H]2[C@@H](c3ccc(-c4ccc(OC)cc4)c(OC)c3)N[C@@](CC(C)C)(C(=O)OC)[C@H]2C1=O	none
Cc1ccc(C)c(NC(=O)c2ccc3c(c2)N(Cc2ccc(F)cc2)C(=O)CS3=O)c1 (stereo not given)	none | DiI quench inactive
CC(C)C(=O)N1CCc2cc(-c3csc(N)n3)ccc21	SR-BI HDL uptake 78.8 (no result: XiGFP reactiv) | DiI quench inactive
CCc1cc2c(=O)c(-c3ccc4c(c3)OCCO4)coc2c(CN2CCCCC2C)c1O (stereo not given)	none
N#Cc1ccc(CN2CCN(C(=O)c3ccc(S(=O)(=O)NCc4ccco4)cc3)CC2)cc1	SR-BI HDL uptake inconclusive | DiI quench inactive
COc1ccc(CN(C)C[C@@H]2Oc3ccc(NC(=O)Nc4ccccc4)cc3CC(=O)N([C@H](C)CO)C[C@H]2C)cc1	none (no result: SR-BI HDL uptake, PvdQ inh, dFosB act, SR-BI uptake up)
CC(=O)c1ccc(N2CCN(C(=O)/C=C/c3ccc(S(=O)(=O)NCc4ccco4)cc3)CC2)cc1	SR-BI HDL uptake 88 | DiI quench inactive
CC(C)(C)N(Cc1ccccc1)C(=O)COC(=O)CN1C(=O)NC2(CCCC2)C1=O	SR-BI HDL uptake 76 | DiI quench inactive
CC(=O)Nc1c(I)c(C(=O)N[C@H]2C(O)O[C@H](CO)[C@@H](O)[C@@H]2O)c(I)c(N(C)C(C)=O)c1I (stereo not given in full)	none (no result: Ecoli rRNA inh) | DiI quench inactive
CCC(=O)N1CCc2cc(-c3csc(NC(=O)c4ccco4)n3)ccc21	SR-BI HDL uptake 87.8 | DiI quench inactive
O=C1CCCC(NCCCCCCNC2=C([N+](=O)[O-])C(=O)CCC2)=C1[N+](=O)[O-]	none (no result: Ecoli rRNA inh, XiGFP reactiv)
COc1ccc(CNC(=O)c2ccc(Cn3nc(C)cc3C)o2)cc1	none
O=C(Nc1cccc(S(=O)(=O)N2CCOCC2)c1)C1CCN(S(=O)(=O)c2ccccc2)CC1	SR-BI HDL uptake inconclusive | DiI quench inactive
CS(=O)(=O)N1CCc2cc(-c3csc(NC(=O)Cc4ccccc4)n3)ccc21	SR-BI HDL uptake inconclusive (no result: Ecoli rRNA inh, XiGFP reactiv) | DiI quench inactive
COc1ccccc1-c1cn(CC[C@@H]2CC[C@@H](NC(=O)C3CCOCC3)[C@H](CO)O2)nn1	none (no result: SR-BI HDL uptake, PvdQ inh, dFosB act, SR-BI uptake up)
CCOc1ccccc1NC(=O)C1CCCN(S(=O)(=O)c2cccc3nsnc23)C1 (stereo not given)	none (no result: Ecoli rRNA inh, XiGFP reactiv)
CCOC(=O)CSc1c(-c2ccc(Cl)cc2)[nH]c2ccccc12	SR-BI HDL uptake 75 | DiI quench inactive
CCCCCOC(=O)c1[nH]c2c(c1C)C(=O)CC(c1ccco1)C2 (stereo not given)	SR-BI HDL uptake 79.6 (no result: Ecoli rRNA inh, XiGFP reactiv) | DiI quench inactive
COCCNC(=S)N(CCc1c(C)[nH]c2ccc(OC)cc12)Cc1ccco1	none
CN(C(=O)COC(=O)c1c[nH]c(=O)[nH]c1=O)C1CCCCC1	SR-BI HDL uptake 78.8 (no result: Ecoli rRNA inh, XiGFP reactiv) | DiI quench inactive
CCc1nc(N2CCN(C(=S)NCCCOC)CC2)c2c3c(sc2n1)CCCC3	SR-BI HDL uptake 88 | DiI quench inactive
CCOC(=O)N1CCC(NC(=O)C2CCCN(C(=O)N3CCOc4ccccc43)C2)CC1 (stereo not given)	none (no result: SR-BI HDL uptake, Ecoli rRNA inh, XiGFP reactiv, SR-BI uptake up)
